# Calls of active or inactive are those of the source. The rule behind the calls is not given here.
# Columns and labels:
# [1] = target: T1, Proto-oncogene tyrosine-protein kinase receptor Ret (Homo sapiens, UniProt P07949); assay: Inhibition of RET kinase in Sf9 cells; type: cell-based
# [2] = target: T1, Proto-oncogene tyrosine-protein kinase receptor Ret; assay: Inhibition of RET kinase expressed in Sf9 cells at 5000 nm
# In short: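 RET kinase domain (intracellular aa 713–1072, short isoform), expressed in Sf9 insect cells and Ni-purified. 100 ng enzyme was screened at a single 5000 nM concentration, in triplicate. Reaction: MOPS pH 7.4, MgCl2, ATP (100 µM stock) plus [γ-33P]ATP 1 µCi, and poly(Glu-Tyr) substrate, 30 min at room temperature. Stopped with 0.5% H3PO4, filtered on phosphocellulose, read as scintillation cpm (mean of three).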
# [3] = target: Angiopoietin-1 receptor (Homo sapiens) (UniProt Q02763); assay: Inhibitory of TIE2
# Angiopoietin-1 receptor (Homo sapiens), sequence (Q02763 whole entry): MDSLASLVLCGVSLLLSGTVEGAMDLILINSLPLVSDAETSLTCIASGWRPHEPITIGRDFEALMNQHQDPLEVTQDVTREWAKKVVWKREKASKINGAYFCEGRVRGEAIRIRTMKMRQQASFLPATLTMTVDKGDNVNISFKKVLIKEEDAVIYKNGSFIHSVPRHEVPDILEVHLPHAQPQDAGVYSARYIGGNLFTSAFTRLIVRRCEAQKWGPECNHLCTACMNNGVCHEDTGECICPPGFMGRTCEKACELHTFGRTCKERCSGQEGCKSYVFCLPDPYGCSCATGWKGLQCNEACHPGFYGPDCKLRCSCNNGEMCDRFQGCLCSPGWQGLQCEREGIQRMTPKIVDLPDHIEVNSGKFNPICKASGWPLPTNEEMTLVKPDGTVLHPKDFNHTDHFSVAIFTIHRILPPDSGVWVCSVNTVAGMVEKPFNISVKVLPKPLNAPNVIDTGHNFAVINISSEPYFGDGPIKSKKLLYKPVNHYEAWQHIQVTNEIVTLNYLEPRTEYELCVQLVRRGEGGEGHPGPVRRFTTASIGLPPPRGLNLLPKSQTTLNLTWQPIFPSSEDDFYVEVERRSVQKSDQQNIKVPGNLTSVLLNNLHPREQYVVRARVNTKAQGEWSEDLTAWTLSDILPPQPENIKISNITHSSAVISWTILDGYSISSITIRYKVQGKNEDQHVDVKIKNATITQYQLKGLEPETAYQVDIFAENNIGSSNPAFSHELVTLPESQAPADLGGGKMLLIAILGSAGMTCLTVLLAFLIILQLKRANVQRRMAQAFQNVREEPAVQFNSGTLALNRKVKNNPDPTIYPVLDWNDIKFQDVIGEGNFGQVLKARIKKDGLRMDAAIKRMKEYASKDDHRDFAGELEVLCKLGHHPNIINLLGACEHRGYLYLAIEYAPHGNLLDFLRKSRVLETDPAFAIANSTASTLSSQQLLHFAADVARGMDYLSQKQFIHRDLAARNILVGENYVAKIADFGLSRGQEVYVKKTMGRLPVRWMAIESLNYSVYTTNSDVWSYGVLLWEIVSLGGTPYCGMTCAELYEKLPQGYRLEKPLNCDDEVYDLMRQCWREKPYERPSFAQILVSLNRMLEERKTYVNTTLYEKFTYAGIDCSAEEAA
# [4] = target: Vascular endothelial growth factor receptor 2 (Homo sapiens) (UniProt P35968); assay: Inhibitory of VEGFR2
# Vascular endothelial growth factor receptor 2 (Homo sapiens), sequence (P35968 whole entry): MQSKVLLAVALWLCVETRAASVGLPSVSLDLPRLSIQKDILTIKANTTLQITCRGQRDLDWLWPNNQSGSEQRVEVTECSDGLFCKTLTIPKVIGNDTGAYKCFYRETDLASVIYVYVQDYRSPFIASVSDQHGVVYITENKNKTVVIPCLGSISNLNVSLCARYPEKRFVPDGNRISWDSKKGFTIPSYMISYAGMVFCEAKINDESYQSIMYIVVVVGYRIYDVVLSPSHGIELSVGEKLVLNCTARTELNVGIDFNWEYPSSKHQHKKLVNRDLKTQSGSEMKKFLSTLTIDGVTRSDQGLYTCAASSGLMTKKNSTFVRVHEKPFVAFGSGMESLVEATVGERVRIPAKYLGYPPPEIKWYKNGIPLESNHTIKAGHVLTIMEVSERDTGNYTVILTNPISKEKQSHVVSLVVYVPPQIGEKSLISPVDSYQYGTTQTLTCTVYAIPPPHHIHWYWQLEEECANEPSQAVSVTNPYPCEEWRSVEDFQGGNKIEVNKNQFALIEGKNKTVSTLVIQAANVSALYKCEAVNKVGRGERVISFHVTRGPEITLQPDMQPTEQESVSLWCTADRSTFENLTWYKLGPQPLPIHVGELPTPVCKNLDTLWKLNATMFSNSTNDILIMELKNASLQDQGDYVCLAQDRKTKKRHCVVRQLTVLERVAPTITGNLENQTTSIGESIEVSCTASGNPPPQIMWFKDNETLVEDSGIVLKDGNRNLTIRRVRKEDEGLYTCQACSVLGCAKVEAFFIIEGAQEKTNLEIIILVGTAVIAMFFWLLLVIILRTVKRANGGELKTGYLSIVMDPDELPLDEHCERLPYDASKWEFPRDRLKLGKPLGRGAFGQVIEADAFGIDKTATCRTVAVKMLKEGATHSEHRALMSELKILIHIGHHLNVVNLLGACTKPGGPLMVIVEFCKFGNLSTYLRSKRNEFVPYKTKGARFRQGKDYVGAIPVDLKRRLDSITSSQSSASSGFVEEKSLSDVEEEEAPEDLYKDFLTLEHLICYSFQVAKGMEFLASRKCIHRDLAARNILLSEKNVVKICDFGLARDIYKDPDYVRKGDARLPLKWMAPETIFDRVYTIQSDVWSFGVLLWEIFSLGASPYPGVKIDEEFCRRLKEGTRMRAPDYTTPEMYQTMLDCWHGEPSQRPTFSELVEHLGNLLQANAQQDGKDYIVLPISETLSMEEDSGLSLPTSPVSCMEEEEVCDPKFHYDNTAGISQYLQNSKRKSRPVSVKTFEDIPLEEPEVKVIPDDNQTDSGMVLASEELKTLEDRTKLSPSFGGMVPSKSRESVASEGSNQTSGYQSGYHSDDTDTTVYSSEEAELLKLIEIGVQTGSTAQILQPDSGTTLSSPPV
# SK-N-MC = assay: Inhibition of chimeric human EGFR/RET kinase expressed in SK-N-MC cells after 1 hr by Western blotting; type: cell-based
# [5] = target: Proto-oncogene tyrosine-protein kinase Src (Homo sapiens) (UniProt P12931); assay: Inhibitory of c-SRC
# Proto-oncogene tyrosine-protein kinase Src (Homo sapiens), sequence (P12931 2-536 limits assumed): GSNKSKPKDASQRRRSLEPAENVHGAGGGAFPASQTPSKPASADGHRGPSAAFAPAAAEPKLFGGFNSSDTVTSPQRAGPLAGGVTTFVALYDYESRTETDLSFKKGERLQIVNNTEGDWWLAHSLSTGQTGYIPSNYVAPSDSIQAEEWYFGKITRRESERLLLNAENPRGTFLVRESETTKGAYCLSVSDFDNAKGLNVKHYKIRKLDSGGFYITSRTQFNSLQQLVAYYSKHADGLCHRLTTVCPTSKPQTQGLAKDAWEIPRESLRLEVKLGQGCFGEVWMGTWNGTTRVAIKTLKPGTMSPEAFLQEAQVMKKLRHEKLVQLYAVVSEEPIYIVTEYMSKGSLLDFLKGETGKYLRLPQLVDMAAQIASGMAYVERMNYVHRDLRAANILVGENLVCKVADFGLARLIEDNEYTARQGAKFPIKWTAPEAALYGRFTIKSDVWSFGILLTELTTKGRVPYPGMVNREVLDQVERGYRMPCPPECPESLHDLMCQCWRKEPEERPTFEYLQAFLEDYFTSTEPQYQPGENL
# [6] = target: Tyrosine-protein kinase Lyn (Homo sapiens) (UniProt P07948); assay: Inhibitory of lyn
# Tyrosine-protein kinase Lyn (Homo sapiens), sequence (P07948 2-512 limits assumed): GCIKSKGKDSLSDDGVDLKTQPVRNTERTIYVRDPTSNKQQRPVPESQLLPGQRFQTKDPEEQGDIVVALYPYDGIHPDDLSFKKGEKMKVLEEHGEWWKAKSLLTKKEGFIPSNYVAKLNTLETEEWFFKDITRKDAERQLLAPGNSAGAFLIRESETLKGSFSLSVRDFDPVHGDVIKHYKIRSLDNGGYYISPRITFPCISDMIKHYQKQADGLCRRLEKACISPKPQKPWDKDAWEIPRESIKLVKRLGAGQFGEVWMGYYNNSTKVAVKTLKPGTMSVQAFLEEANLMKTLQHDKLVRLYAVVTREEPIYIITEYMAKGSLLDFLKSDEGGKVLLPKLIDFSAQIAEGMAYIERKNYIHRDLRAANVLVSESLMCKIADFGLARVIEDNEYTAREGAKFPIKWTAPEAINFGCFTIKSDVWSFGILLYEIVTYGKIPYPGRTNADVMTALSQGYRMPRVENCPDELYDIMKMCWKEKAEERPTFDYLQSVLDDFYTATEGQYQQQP
# T1 sequence (P07949 whole entry): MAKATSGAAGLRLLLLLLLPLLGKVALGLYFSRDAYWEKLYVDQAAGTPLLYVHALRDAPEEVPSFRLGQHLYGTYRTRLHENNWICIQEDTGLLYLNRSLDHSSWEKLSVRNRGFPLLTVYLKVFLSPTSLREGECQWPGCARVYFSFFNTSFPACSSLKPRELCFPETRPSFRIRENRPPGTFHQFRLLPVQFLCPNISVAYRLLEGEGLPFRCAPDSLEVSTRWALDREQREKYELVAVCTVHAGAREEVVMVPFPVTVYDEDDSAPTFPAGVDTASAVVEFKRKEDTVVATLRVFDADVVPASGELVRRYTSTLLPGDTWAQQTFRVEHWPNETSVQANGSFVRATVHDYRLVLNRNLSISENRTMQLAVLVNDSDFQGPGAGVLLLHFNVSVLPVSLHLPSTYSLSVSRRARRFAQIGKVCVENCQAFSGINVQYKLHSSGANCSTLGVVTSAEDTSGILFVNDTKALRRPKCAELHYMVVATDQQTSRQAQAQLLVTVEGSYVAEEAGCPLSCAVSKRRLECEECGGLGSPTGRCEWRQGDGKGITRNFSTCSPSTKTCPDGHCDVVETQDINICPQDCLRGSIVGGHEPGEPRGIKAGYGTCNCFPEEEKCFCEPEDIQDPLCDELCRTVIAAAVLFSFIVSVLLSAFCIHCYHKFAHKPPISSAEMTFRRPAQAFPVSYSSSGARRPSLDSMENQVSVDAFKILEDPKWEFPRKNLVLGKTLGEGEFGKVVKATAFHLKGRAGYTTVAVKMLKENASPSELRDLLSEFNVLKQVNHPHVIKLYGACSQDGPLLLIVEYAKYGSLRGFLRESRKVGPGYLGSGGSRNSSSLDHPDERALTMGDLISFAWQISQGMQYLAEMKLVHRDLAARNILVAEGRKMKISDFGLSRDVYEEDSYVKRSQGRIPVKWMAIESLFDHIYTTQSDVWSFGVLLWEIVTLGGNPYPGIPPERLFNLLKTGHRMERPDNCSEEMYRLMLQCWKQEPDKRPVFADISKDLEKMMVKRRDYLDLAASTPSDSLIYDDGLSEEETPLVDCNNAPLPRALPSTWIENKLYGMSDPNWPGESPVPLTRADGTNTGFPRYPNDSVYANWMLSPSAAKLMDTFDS
IC50 [1],Activity [2],Compound,other results
75 nM,,Cc1ccc(O)cc1Nc1ccnc2cc(-c3ccccn3)ccc12,
6 nM,,Oc1cccc(Nc2ccnc3cc(-c4ccccn4)ccc23)c1,
,428 cpm,O=C1Nc2ccc3ncsc3c2/C1=C/Nc1ccc2c(c1)CS(=O)(=O)C2,
100 nM,,Oc1cccc(Nc2c(Cl)cnc3cc(-c4cncs4)ccc23)c1,
85 nM,,Oc1cc(Nc2ccnc3cc(-c4cc5ccccc5o4)ccc23)ccc1Br,
34 nM,,Cc1ccc(O)cc1Nc1ccnc2cc(-c3csc(CN4CCOCC4)n3)c(S(C)(=O)=O)cc12,Activity [3]: Active; Activity [4]: Active; ED50 (SK-N-MC): 45 nM; Activity [5]: Active; Activity [6]: Active
> 1000 nM,,Cc1ccc(O)cc1Nc1cc(C(F)(F)F)nc2cc(-c3ccncc3)ccc12,
90 nM,,Cc1ccc(O)cc1Nc1ccnc2ccc(S(=O)(=O)NCC3CC3)cc12,
95 nM,,Cc1ccc(O)cc1Nc1ccnc2ccc(C(=O)NC(C)C)cc12,
75 nM,,Oc1cc(Nc2ccnc3cc(-c4cccc(CNCCN5CCOCC5)c4)ccc23)c(F)cc1Cl,
25 nM,,OCc1nc(-c2ccc3c(Nc4cc(O)c(F)cc4Cl)ccnc3c2)cs1,
,298 cpm,COc1cc2ncnc(Nc3ccc(Cl)c(O)c3)c2cc1OC,
,355 cpm,NS(=O)(=O)c1ccc(-c2cnc3c(c2)/C(=C/c2cc(Br)c(O)c(Br)c2)C(=O)N3)cc1,
,,Cc1ccc(O)cc1Nc1ccnc2ccc(S(C)(=O)=O)cc12,Activity [3]: Active; Activity [4]: Active; Activity [5]: Active; Activity [6]: Active
,1210 cpm,CN(C)S(=O)(=O)c1ccc(N/C=C2\C(=O)Nc3ccc4ncccc4c32)cc1,
> 1000 nM,,Oc1cc(Nc2ccnc3cc(-c4ccc(CN5CCOCC5)o4)c(Cl)cc23)c(Cl)cc1F,
,460 cpm,CS(=O)(=O)c1ccc2nccc(Nc3cc(O)c(F)cc3Cl)c2c1,
,1310 cpm,CS(=O)(=O)Cc1ccc(N/C=C2\C(=O)Nc3ccc4ncsc4c32)cc1,

Compound,IC50 [1],Activity [2],other results
O=C1Nc2ccc3ncsc3c2/C1=C/c1c[nH]cn1,,950 cpm,

# Reference: ChEMBL document CHEMBL1137530, “The discovery of substituted 4-(3-hydroxyanilino)-quinolines as potent RET kinase inhibitors” (Bioorg Med Chem Lett, 2007)
